Screens (PubChem)
Rad51 HR inh: blocks human Rad51 in homologous recombination; inhibition, % at 10 µM; Q06609; hit rate 0.085% among 200,000; AID 1385; hRad51 DNA strand exchange, fluorescence dequenching;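 active = inhibition above 40% at the single screening dose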;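 also: 0% = DMSO control wells and 100% = blanks with heterologous ssDNA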
Target sequence (Q06609 whole entry, looked up): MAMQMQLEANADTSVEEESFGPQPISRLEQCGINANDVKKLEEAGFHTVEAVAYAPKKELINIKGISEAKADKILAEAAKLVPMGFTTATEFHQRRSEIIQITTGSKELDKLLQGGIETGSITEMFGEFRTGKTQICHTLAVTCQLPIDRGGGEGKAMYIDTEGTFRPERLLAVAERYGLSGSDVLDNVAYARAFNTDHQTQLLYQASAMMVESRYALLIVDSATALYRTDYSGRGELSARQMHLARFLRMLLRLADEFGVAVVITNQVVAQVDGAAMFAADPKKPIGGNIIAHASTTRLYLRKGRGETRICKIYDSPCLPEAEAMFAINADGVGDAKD
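Test system – preformed human Rad51 ssDNA filaments · Reagent – Donor/quencher-labelled 47-bp dsDNA substrate · Incubation – 37 °C 15-min filament assembly, 30-min compound preincubation, 15-min exchange · Signal – FRET fluorescence dequenching, excitation 485 nm, emission 520 nm · Read-out – percent inhibition from fluorescence, normalised to plate control and blank means · Benchmarks – plate control and blank wells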
Lmaj promast: reduces viability of Leishmania major promastigotes; resazurin fluorescence viability; inhibition, % at 10 µM; AID 1063; hit rate 9% among 200,000;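 also: promastigotes grown with compound for 44 hours at 28 °C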
Wee1 stabilizer: blocks degradation of human Wee1 kinase; P30291; HeLa Luc-Wee1K328M stability, luciferase luminescence; 100% = proteasome inhibitor MG132 effect; reporter increase, % at 5 µM; hit rate 1.2% among 220,000; AID 1321;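 active = activation above the mean of all tested compounds plus 3 SD, set per screening run, cut at about 8.8% in these data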;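 also: cells exposed to compound for 20 h before luminescence read; 0% = DMSO alone and 100% = MG132 at 30 µM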
CHOP inh: blocks CHOP induction under ER stress; hit rate 3.8% among 220,000; inhibition, % at 10 µM; AID 2732; CHO-K1 CHOP-promoter luciferase, tunicamycin-induced, 15-18 h;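 active = compounds that reduced the stress-induced luciferase reporter signal by more than about 70% of percent inhibition, limit read from the data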;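 also: 0% = tunicamycin plus vehicle and 100% = wells without tunicamycin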
PKD1 kinase inh: inhibitors of human PKD1 kinase; Q15139; PKD1 kinase fluorescence polarization assay; inhibition, % (test concentration not listed); hit rate 0.056% among 200,000
Arbovirus inh: antivirals against arbovirus infection. arbovirus infection cell-based antiviral screen. inhibition, % at 10 µM. hit rate 0.37% among 200,000; in the data active = inhibition above about 30%
Numbers without * were called inactive. Hits are enriched below; roughly 12% of the tested compounds scored in any of these assays. Rule as the data show it, unless noted: active = inhibition above about 50%; inactive = the rest.

Cc1noc(/C=C/c2ccco2)c1S(=O)(=O)N1CCC(C(=O)N2CCc3ccccc3C2)CC1 was read as Lmaj promast 73*, Wee1 stabilizer 3, CHOP inh 18, PKD1 kinase inh -4 and Arbovirus inh 4.
For COc1ccc(-c2cn3c(C)c(C(=O)Nc4ccncc4)sc3n2)cc1 the results were Rad51 HR inh 4, Lmaj promast 100*, Wee1 stabilizer -2, CHOP inh 65, PKD1 kinase inh -8 and Arbovirus inh 1.
O=C(Nc1ccccc1)C1=C[C@@H](c2ccc(C(F)(F)F)cc2)C[C@@H](OCc2ccc(CO)cc2)O1 was read as Rad51 HR inh -4, Lmaj promast 65*, Wee1 stabilizer 5, CHOP inh -18, PKD1 kinase inh 11 and Arbovirus inh -14.
For O=C(NC(=S)N1CCN(C/C=C/c2ccccc2)CC1)c1ccc(Cl)nc1 the results were Rad51 HR inh 9, Wee1 stabilizer 0 and CHOP inh -19.
Screening CCC(c1nnnn1CCOC)N(Cc1cc2c(C)cc(C)cc2[nH]c1=O)CC1CCCO1 (stereo not drawn) returned Lmaj promast -2, Wee1 stabilizer -1, CHOP inh -8, PKD1 kinase inh -7 and Arbovirus inh 2.
Screening COc1ccc(NC(=O)COC(=O)C2CCN(S(=O)(=O)c3cccs3)CC2)cc1 returned Rad51 HR inh 5, Lmaj promast -4, Wee1 stabilizer 1, CHOP inh 78*, PKD1 kinase inh -2 and Arbovirus inh 1.
Screening CCN=c1scc(C)n1/N=C/c1cc(Br)c(O)c(Br)c1 returned Lmaj promast 2, Wee1 stabilizer 0, CHOP inh 29, PKD1 kinase inh 0 and Arbovirus inh 31*.
For C=C1CCN([C@@H](CC(C)C)C(=O)N2CCCC2)S(=O)(=O)c2ccccc21 the results were Rad51 HR inh -12.
Screening CCc1cccc2c(SCC(=O)NCC3CCCO3)nc(-c3ccc(F)cc3)nc12 (stereo not drawn) returned Rad51 HR inh -2, Lmaj promast 0, Wee1 stabilizer -2, CHOP inh 79*, PKD1 kinase inh 13 and Arbovirus inh -8.
Screening O=C(NCCc1ccccn1)C1CCN(S(=O)(=O)c2ccc3ccccc3c2)CC1 returned Rad51 HR inh 0, Lmaj promast 23, Wee1 stabilizer -2, CHOP inh -6, PKD1 kinase inh -3 and Arbovirus inh 27.
Screening Cc1[nH]c2ccccc2c1C(=O)CN1CCN(C/C=C/c2ccccc2)CC1 returned Rad51 HR inh -2, Lmaj promast 83*, Wee1 stabilizer -4, CHOP inh 10, PKD1 kinase inh -1 and Arbovirus inh 1.
Screening COc1ccc(C(=O)N/N=C/c2cc3ccccc3[nH]c2=S)cc1 returned Rad51 HR inh 14, Lmaj promast -14, Wee1 stabilizer 2, CHOP inh 15, PKD1 kinase inh 0 and Arbovirus inh -12.
`CN(C)c1ccc(C(C(=O)NC(C)(C)C)N(C(=O)c2csnn2)C2CC2)cc1` (stereo not drawn) gave Rad51 HR inh -7, Lmaj promast 53*, Wee1 stabilizer 3, CHOP inh 11, PKD1 kinase inh -13 and Arbovirus inh 6.
Screening COc1cc(/C=C(\C#N)C(=O)NCC2CCCO2)ccc1OC(C)C (stereo not drawn) returned Rad51 HR inh -4, Lmaj promast 79*, Wee1 stabilizer -4, CHOP inh -15, PKD1 kinase inh -11 and Arbovirus inh 7.
Screening Cc1ccc(/C(O)=C/c2nc3ccccc3oc2=O)cc1 returned Rad51 HR inh -241, Wee1 stabilizer -1 and CHOP inh 25.
For Cn1c(N)c(C(=O)Nc2c(Cl)cccc2Cl)sc1=S the results were Rad51 HR inh 13, Wee1 stabilizer -2 and CHOP inh 21.
`CC(C)(C)CC(C)(C)c1ccc(O)c(CN2CCN(CCC#N)CC2)c1` gave Rad51 HR inh 7, Lmaj promast 97*, Wee1 stabilizer -2, CHOP inh 73*, PKD1 kinase inh -4 and Arbovirus inh 8.
CN(CC(=O)OCC(=O)NCC(F)(F)F)S(=O)(=O)c1ccc(Cl)cc1 was read as Rad51 HR inh 8, Lmaj promast -7, Wee1 stabilizer 0, CHOP inh 6, PKD1 kinase inh -8 and Arbovirus inh 4.
For COc1cc(/C=C/C(=O)NC(C)C)ccc1OCc1ccccc1 the results were Rad51 HR inh 1, Lmaj promast -2, Wee1 stabilizer 3, CHOP inh 22, PKD1 kinase inh 4 and Arbovirus inh -8.
`COC(=O)c1ccc(NC(=O)CN2CCC(NC(=O)c3ccco3)CC2)cc1` gave Rad51 HR inh 2, Lmaj promast 2, Wee1 stabilizer 11*, CHOP inh 17, PKD1 kinase inh 1 and Arbovirus inh 4.
For CN1CCN(C(=O)CSc2nc(-c3cccs3)cc(-c3cccs3)c2C#N)CC1 the results were Rad51 HR inh -5, Lmaj promast 66*, Wee1 stabilizer 1, PKD1 kinase inh -9 and Arbovirus inh -31.
COc1ccc(CN2C(=O)NC3(CCCCCC3)C2=O)cc1F was read as Rad51 HR inh -8, CHOP inh 15 and Arbovirus inh 7.
Screening S=C(Nc1ccc(Oc2ccccc2)cc1)N1CCN(c2ccccn2)CC1 returned Rad51 HR inh -22, Lmaj promast 0, Wee1 stabilizer 0, CHOP inh 27, PKD1 kinase inh -5 and Arbovirus inh -10.
`FC(F)(F)c1cc(-c2cccs2)nc(-n2cc(Cl)cn2)n1` gave Rad51 HR inh 1, Lmaj promast 2, Wee1 stabilizer 1, CHOP inh 85*, PKD1 kinase inh 4 and Arbovirus inh 0.
Screening O=C(O)c1cnc(-c2ccccc2)nc1C(F)(F)F returned Rad51 HR inh 24, Lmaj promast -5, Wee1 stabilizer 11*, CHOP inh -1, PKD1 kinase inh -1 and Arbovirus inh 1.
For COC(=O)c1ccc(NC(=O)c2snnc2-c2ccccc2)cc1 the results were Rad51 HR inh 3, Lmaj promast 11, Wee1 stabilizer 2, CHOP inh -8, PKD1 kinase inh 2 and Arbovirus inh 2.
For O=c1[nH]c(SCc2ccc(F)cc2Cl)nc2ccccc12 the results were Rad51 HR inh -22, Lmaj promast 10, Wee1 stabilizer 1, CHOP inh -15, PKD1 kinase inh 7 and Arbovirus inh 3.
`Cc1ccc2nsnc2c1NC(=O)COc1ccccc1` gave Rad51 HR inh 3, Lmaj promast -14, Wee1 stabilizer -2, CHOP inh -2, PKD1 kinase inh -4 and Arbovirus inh 0.
